In PubChem BioAssay:
Calls of active or inactive are those of the source.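 Rule for the calls, unless noted: active = inhibition at or above 50% at 10 µM; inactive = inhibition below 50%.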

Tests used:
[1] = inhibitors of TNFa-induced NFkB p65 translocation, primary screen, imaging, HUVEC, MLSMR starter and 10KST1 sets (AID 438;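 active = inhibition above 20% together with a positive visual image hit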;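 note: compound added about 3h40 before a 20 min TNFalpha stimulation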;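 for inhibition: signal is the nuclear over cytoplasmic p65 intensity ratio per well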); details: HUVEC TNFa-induced p65 nuclear translocation; cell count: measured here: nuclei count (cytotoxicity indicator), at 2.08 µM; inhibition: at 2 µM, stronger effect = higher value, 0% TNFa-plus-vehicle, 100% no-TNFa wells
[2] = inhibitors of mutant huntingtin aggregation, primary screen, imaging, exon1htt(103Q)mCFP cells, high-content imaging (AID 483;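 active = visual image review flags a hit and inhibition of aggregation exceeds 20%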;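 note: compound exposure lasted 3 days before fixation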;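 for nuclei count: percent of the per-plate median nuclei count of sample wells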); details: exon1htt(103Q)mCFP cell line, aggregate imaging, at 2 µM; inhibition of aggregation: stronger effect = higher value; nuclei count: measured here: cell count, toxicity
[3] = inhibitors of E-selectin induction by TNFa, primary screen, imaging, HUVEC, immunofluorescence, MLSMR starter and 10KST1 sets (AID 487;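 active = visually confirmed hit in the image check and inhibition above 20%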;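 for inhibition: signal is fraction of cell area covered by stained E-selectin grains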;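 for nuclei count: 100% = median nuclei count of all wells on the same plate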); details: HUVEC TNFalpha-induced E-selectin immunofluorescence imaging, at 2 µM; inhibition: stronger effect = higher value; nuclei count: measured here: cell number, toxicity
[4] = target: Voltage-gated potassium channel subunit beta-2 (Rattus norvegicus) (UniProt P62483); experiment: KvBeta enzyme negative modulators, primary screen, biochemical, NADPH fluorescence (AID 622;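 active = fluorescence slope higher than the sample average by over 3 SD, cut at about -0.22 in these data, passing the limit was not always enough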;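 note: slope of raw intensity against log time taken from 70 to 1610 s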); details: recombinant KvBeta, 4-cyanobenzaldehyde reduction, at 10 µM, stronger effect = higher value
[5] = target: Voltage-gated potassium channel subunit beta-2 (Rattus norvegicus) (UniProt P62483); experiment: KvBeta positive modulators, primary screen, biochemical, NADPH fluorescence (AID 623;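 active = NADPH fluorescence slope more negative than the mean of all samples by about 3 SD, 99.7% confidence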;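 note: fluorescence intensity change per second fitted from 20 to 320 s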); details: Recombinant KvBeta, NADPH fluorescence decrease slope, 10 min; at 10 µM; stronger effect = lower value
[6] = target: Alpha-2C adrenergic receptor (Homo sapiens) (UniProt P18825); experiment: modulators of alpha2C/GIRK thallium flux, primary screen, cell-based, HEK293 alpha2C/GIRK1/2 (AID 624;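 active = fluorescence slope after compound addition differing from the mean of all screened samples at 99.7% confidence, in either direction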;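 note: slope of fluorescence ratio to pre-addition baseline per second over 15 to 24 s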); details: thallium flux BTC fluorescence, at 10 µM, actives lie on both sides
[7] = inhibitors of larval lipid processing in zebrafish, primary screen, whole organism, PED6 fluorescence, gall bladder and intestine (AID 686;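 active = a full or partial loss of lipid-probe fluorescence in the fish gall bladder, intestine or both, judged by eye; inactive = no fluorescence loss, or compound toxic to the fish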;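 note: larvae 5 to 7 days old with five fish per well; signal comes from phospholipase A2 cleavage of quenched PED6 carried via bile; overnight exposure to compound and PED6 before scoring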); details: Zebrafish larvae PED6 lipid processing, fluorescence scoring; screened at 20 µM (by protocol)
How it was run: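 Doses: 20 µM single dose. Test system: live zebrafish larvae aged 5-7 days, whole organism. Quantity: five larvae per well. Measured by: By-eye fluorescence microscopy. Reagent: ingested quenched lipid PED6 at 100 nM. Read-out: visual per-well fluorescence inhibition score. Times: overnight exposure of larvae to compound plus PED6.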

[8] = inhibitors of Sendai virus-induced IRF3 signaling, primary screen, TLR/RLR signaling modifier project, cell-based, Sendai virus stimulus, luciferase, 10K MLSCN set (AID 602276); details: HEK293 RL24 IRF3 luciferase reporter, at 10 µM, stronger effect = higher value;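 note: firefly luciferase from ISG56 promoter only with Renilla not read in this screen; 0% = Sendai virus plus DMSO and 100% = medium plus DMSO without virus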
[9] = inhibitors of poly I:C-induced TLR3 signaling, primary screen, cell-based, poly I:C stimulus, luciferase, 10K MLSCN set (AID 602277;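 active = inhibition of the reporter signal at or above 50%; inactive = inhibition below 50%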); details: HEK293-TLR3 RL24 IRF3 luciferase reporter, at 10 µM, stronger effect = higher value

Chain of Alpha-2C adrenergic receptor (Homo sapiens) (P18825 whole entry, looked up): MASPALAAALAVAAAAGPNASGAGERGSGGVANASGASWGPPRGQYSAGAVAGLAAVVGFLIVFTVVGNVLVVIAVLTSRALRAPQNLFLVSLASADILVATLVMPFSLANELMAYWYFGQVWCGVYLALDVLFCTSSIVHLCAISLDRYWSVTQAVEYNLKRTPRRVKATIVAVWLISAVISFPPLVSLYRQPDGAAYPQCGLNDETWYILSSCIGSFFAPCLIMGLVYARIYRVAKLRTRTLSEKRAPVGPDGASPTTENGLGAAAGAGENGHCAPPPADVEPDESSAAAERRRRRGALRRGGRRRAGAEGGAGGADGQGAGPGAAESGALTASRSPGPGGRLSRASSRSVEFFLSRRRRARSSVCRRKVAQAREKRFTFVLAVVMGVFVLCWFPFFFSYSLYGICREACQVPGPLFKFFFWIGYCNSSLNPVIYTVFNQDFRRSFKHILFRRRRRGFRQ
Chain of Voltage-gated potassium channel subunit beta-2 (Rattus norvegicus) (P62483 whole entry, looked up): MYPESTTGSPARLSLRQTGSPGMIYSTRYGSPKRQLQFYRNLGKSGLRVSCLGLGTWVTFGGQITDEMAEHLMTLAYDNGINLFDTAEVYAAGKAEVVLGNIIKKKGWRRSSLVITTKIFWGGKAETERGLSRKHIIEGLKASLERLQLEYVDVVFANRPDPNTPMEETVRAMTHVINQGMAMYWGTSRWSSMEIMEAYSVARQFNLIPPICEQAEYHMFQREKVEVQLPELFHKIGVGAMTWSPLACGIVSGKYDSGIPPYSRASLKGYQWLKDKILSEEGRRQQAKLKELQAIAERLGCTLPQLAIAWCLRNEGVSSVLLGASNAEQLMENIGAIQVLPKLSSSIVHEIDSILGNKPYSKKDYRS

Row | SMILES | cell count [1] | inhibition [1] | inhibition of aggregation [2] | nuclei count [2] | inhibition [3] | nuclei count [3] | fluorescence slope [4] | NADPH fluorescence slope [5] | slope [6] | outcome [7] | inhibition [8] | inhibition [9]
1 | Cc1nn(Cc2ccccc2)c2c1C(c1ccncc1)C(C#N)=C(N)O2 (stereo unspecified) | 273 | -1.3% (inactive) | 17.9% (inactive) | 62.3% | -58.9% (inactive) | 97.3% | -0.381 (inactive) | -5.9e-05 (inactive) | 0.0052 (inactive) | inactive | 2.54% (inactive) | 0.489% (inactive)
2 | C=CCOC(=O)CC(NC(=O)c1ccccc1)c1ccccc1 (stereo unspecified) | 510 | 9.6% (inactive) | -15.9% (inactive) | 98.4% | -231% (inactive) | 133% | -0.382 (inactive) | -6.2e-05 (inactive) | 0.00447 (inactive) | inactive | 13.9% (inactive) | 99% (active)
3 | Cc1nc2ccc(C(=O)O)cc2c2c1CC(C)S2 (stereo unspecified) | 462 | -3.8% (inactive) | -4% (inactive) | 106% | -20.4% (inactive) | 104% | -0.38 (inactive) | -4.3e-05 (inactive) | 0.00518 (inactive) | inactive | 13.9% (inactive) | 11.7% (inactive)
4 | Cc1onc(-c2ccccc2)c1C(=O)NCCN1CCOCC1 | 387 | 5% (inactive) | -14% (inactive) | 129% | 9.3% (inactive) | 93.5% | -0.38 (inactive) | -2.2e-05 (inactive) | 0.0053 (inactive) | inactive | 0.171% (inactive) | 0.994% (inactive)
5 | COc1ccc(S(=O)(=O)NCCSCc2ccco2)cc1Cl | 362 | 4.4% (inactive) | 13% (inactive) | 94% | 13.2% (inactive) | 108% | -0.424 (inactive) | -6.4e-06 (inactive) | 0.00484 (inactive) | inactive | 20.4% (inactive) | 19.9% (inactive)
6 | CCc1ccccc1N1C(=O)C2CC(C)=C(C)CC2C1=O (stereo unspecified) | 500 | 5.5% (inactive) | 18.2% (inactive) | 92.1% | -355% (inactive) | 124% | -0.368 (inactive) | -5.9e-05 (inactive) | 0.00511 (inactive) | inactive | 10.5% (inactive) | 4.14% (inactive)
7 | OC(CNCCc1ccccc1)c1ccccc1 (stereo unspecified) | 586 | 11% (inactive) | 14.9% (inactive) | 91.9% | 48.6% (inactive) | 55.2% | -0.37 (inactive) | -7.3e-05 (inactive) | 0.00466 (inactive) | inactive | 11.9% (inactive) | 15.7% (inactive)
8 | COc1ccccc1NC(=O)CSc1nnc(Cn2nnc(-c3ccccc3)n2)n1-c1ccccc1 | 644 | -12.5% (inactive) | 5.6% (inactive) | 104% | -50.5% (inactive) | 119% | -0.452 (inactive) | -5.2e-05 (inactive) | 0.00589 (inactive) | inactive | 19.9% (inactive) | 14.5% (inactive)
9 | Cc1cc(C)n(C(C)n2nc(C)cc2C)n1 | 367 | 4.3% (inactive) | -9.9% (inactive) | 110% | -37% (inactive) | 68% | -0.364 (inactive) | -6.5e-05 (inactive) | 0.00585 (inactive) | inactive | 11.8% (inactive) | 12.7% (inactive)
10 | O=C(NC1CCCCCC1)c1cc(S(=O)(=O)N2CCC3(CC2)OCCO3)ccc1F | 503 | -21.4% (inactive) | -53.3% (inactive) | 72.9% | -16.2% (inactive) | 83.7% | -0.36 (inactive) | 9e-06 (inactive) | 0.00552 (inactive) | inactive | -15.5% (inactive) | -37.6% (inactive)
11 | COc1ccc(C/C(O)=C(\C#N)c2nc3ccccc3s2)cc1 | 783 | -1.1% (inactive) | 2.2% (inactive) | 98.5% | -15.3% (inactive) | 111% | -0.378 (inactive) | -3.1e-05 (inactive) | 0.0036 (inactive) | inactive; toxic | 0.322% (inactive) | 6.03% (inactive)
12 | Cc1cn(C2CC3OCC3O2)c(=O)[nH]c1=O (stereo unspecified) | 381 | 2.5% (inactive) | 0.6% (inactive) | 98.5% | 30.5% (inactive) | 98.4% | -0.399 (inactive) | 1.2e-05 (inactive) | 0.00591 (inactive) | inactive | -0.457% (inactive) | 5.51% (inactive)
13 | O=C(NC1CCCC1)C(NS(=O)(=O)c1cccc2nsnc12)c1ccccc1 (stereo unspecified) | 309 | -16.3% (inactive) | 2.5% (inactive) | 103% | -22.2% (inactive) | 109% | -0.329 (inactive) | 1.1e-05 (inactive) | 0.0045 (inactive) | inactive | 17.9% (inactive) | 17.3% (inactive)
